T cruzi inh – blocks replication of Trypanosoma cruzi; AID 1885; T. cruzi beta-gal in NIH3T3, luminescence, 90 h; inhibition, % (concentration not given with the values); actives 1.4% (n = 300,000);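 active = mean inhibition across valid replicates above about 55%, limit read from the data; inconclusive = mean below that limit but half or more replicates reach it; inactive = mean below it, under half of replicates reach it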;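 note: signal also drops with host cell toxicity which is not excluded here; 0% = plate median of DMSO wells and 100% = zero luminescence signal; higher percent means less beta-gal luminescence so fewer parasites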
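Assay system: NIH/3T3 host cells with β-galactosidase reporter T. cruzi; input: 5,000 host fibroblasts per well; compound: single 50 nL compound addition per well in DMSO; timing: ≥90 h infection period, 3 h prior cell attachment; measured by: GalScreen β-gal luminescence, detergent lysis, 60 min; evaluation: percent inhibition of parasite-derived β-gal signal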
CTSL1 counter – blocks F. hepatica cathepsin L1 in PFM18AAP counter-screen | recombinant F. hepatica cathepsin L1, Z-Leu-Arg-MCA fluorescence | actives 0.49% (n = 300,000) | inhibition, % at 5.96 µM | AID 1906;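 active = inhibition above the mean of all tested compounds plus 3 SD, set per screening campaign, cut at about 17% in these data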;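 note: 0% = plate median of test compound wells and 100% = 1 µM Z-Phe-Ala-diazomethylketone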
PP5 inh – inhibitors of human protein phosphatase 5 (PP5); actives 0.18% (n = 320,000); inhibition, % at 6.7 µM; P53041; purified PP5c, OMFP substrate fluorescence;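 active = inhibition above the campaign's mean inhibition across all tested compounds plus 3 SD, cut at about 9.5% in these data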;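 note: 0% = DMSO only and 100% = 100 µM cantharidin control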
Target sequence (P53041 whole entry, looked up): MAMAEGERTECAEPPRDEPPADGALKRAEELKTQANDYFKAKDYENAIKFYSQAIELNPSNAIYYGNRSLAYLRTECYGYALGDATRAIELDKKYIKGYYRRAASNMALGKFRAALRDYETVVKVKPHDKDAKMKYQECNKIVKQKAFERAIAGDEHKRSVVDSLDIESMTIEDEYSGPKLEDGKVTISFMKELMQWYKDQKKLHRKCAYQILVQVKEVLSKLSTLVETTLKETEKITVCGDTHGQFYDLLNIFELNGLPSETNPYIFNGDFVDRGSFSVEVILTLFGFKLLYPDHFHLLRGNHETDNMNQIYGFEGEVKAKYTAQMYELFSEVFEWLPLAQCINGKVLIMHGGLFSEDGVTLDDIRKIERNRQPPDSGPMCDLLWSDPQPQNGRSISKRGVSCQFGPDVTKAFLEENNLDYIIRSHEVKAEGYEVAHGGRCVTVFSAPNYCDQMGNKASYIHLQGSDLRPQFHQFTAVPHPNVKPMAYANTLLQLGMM
p-CIP stab down – compounds decreasing mouse p/CIP protein stability; Q05BA5; F442A p/CIP-EGFP cells, EGFP fluorescence, 16 h; decrease of EGFP signal, % at 10 µM; actives 0.01% (n = 290,000);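 active = EGFP signal decrease of at least 30% at 10 µM or well 3 SD below plate mean, unless failing retest; inactive = the rest, including hits failing retest or dose response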
H9c2 protect – myocardial damage modulation in H9c2 cells. protection from H2O2 cell death, % at 20 µM. H9c2 cardiomyocytes, H2O2 injury protection, ATPLite, 2 h. actives 0.63% (n = 360,000). AID 588492;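 active = compounds giving at least 50% protection of heart cells from peroxide-induced death in the single-dose screen, raw or plate-pattern-corrected value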;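 note: 0% = DMSO wells with peroxide and 100% = DMSO wells without peroxide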
JMJD2C inh – human JMJD2C demethylase inhibition; Q9H3R0; GST-JMJD2C(1-420) H3K9me3 demethylation, DELFIA europium; inhibition, % at 2.35 µM; actives 0.069% (n = 330,000);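 active = more than half of a compound's replicate wells show inhibition beyond 50%, single wells judged on their own value; inconclusive = some, but no more than half, of replicates pass 50% inhibition; inactive = no replicate passes 50% inhibition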;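 note: signal counts dimethyl H3K9 product captured on neutravidin plate; 0% = median of DMSO wells and 100% = 0.3 times that DMSO median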
* = called active by the depositor. Shown are actives, neighbours in structure and some others; about 2.4% of the full set was active somewhere.

Results for COc1ccc(NC(=S)N(Cc2ccc(C)cc2)Cc2ccccn2)cc1 ?
T cruzi inh: 77.5*; CTSL1 counter: -0.9; PP5 inh: 0.5; p-CIP stab down: -9.7; H9c2 protect: 9.9; JMJD2C inh: 4.7

What do the screens show for `O=C(CSc1ncnc2c1nnn2Cc1ccc(F)cc1)NC1CCCCC1`?
T cruzi inh: 78.8*; CTSL1 counter: -1.6; PP5 inh: 2.4; p-CIP stab down: -10.3; H9c2 protect: 2.0; JMJD2C inh: -30.8

What do the screens show for `Clc1cc(Br)ccc1OCCOCCN1CCOCC1`?
T cruzi inh: 44.2; CTSL1 counter: -3.6; PP5 inh: 2.7; p-CIP stab down: -7.7; H9c2 protect: 0.0; JMJD2C inh: 5.7

What do the screens show for `Cn1c(=O)oc2cc(S(=O)(=O)Nc3ccc(F)cc3)ccc21`?
T cruzi inh: 7.1; CTSL1 counter: -0.5; PP5 inh: 3.2; p-CIP stab down: -8.0; H9c2 protect: -2.9

Results for N#Cc1cnn(-c2nc(SCc3ccccc3)nc3sc4c(c23)CCCC4)c1N ?
T cruzi inh: 59.6*; CTSL1 counter: -3.0; PP5 inh: -0.7; p-CIP stab down: -4.1; H9c2 protect: -4.5; JMJD2C inh: -4.9

What do the screens show for `O=C1C2C(c3ccccc3)CC=CC2[C@H](c2ccc(C(F)(F)F)cc2)N1Cc1ccccc1` (stereo partly drawn)?
T cruzi inh: 36.5; CTSL1 counter: -0.2; PP5 inh: 3.5; p-CIP stab down: -7.6; H9c2 protect: -27.0; JMJD2C inh: -0.5

How did O=C(NCC(c1cccnc1)N1CCN(c2ccccc2)CC1)c1ccco1 (stereo not drawn) do in these assays?
T cruzi inh: 64.9*; CTSL1 counter: -3.7; PP5 inh: 1.4; H9c2 protect: 1.0; JMJD2C inh: 1.9

How did CCNC(=O)C1(C)CCCN(C(=O)c2oc3ccccc3c2C)C1 (stereo not drawn) do in these assays?
H9c2 protect: -3.2

Results for Cc1c(O)ccc2c3c(c(=O)oc12)CCC(C)C3 (stereo not drawn) ?
T cruzi inh: 5.5; CTSL1 counter: 2.2; PP5 inh: 1.8; p-CIP stab down: -10.6; H9c2 protect: 51.9*; JMJD2C inh: 8.2

What do the screens show for `O=C(N/N=C(\c1ccccc1)c1ccccn1)c1cccc([N+](=O)[O-])c1`?
T cruzi inh: 57.9*; CTSL1 counter: -1.2; PP5 inh: -1.3; p-CIP stab down: -3.8; H9c2 protect: 46.5

How did O=C(CN(c1ccc(Cl)cc1)S(=O)(=O)c1ccc(Cl)c([N+](=O)[O-])c1)NCCc1ccccc1 do in these assays?
T cruzi inh: 74.5*; CTSL1 counter: 2.8; PP5 inh: -0.3; p-CIP stab down: -15.3; H9c2 protect: -18.7; JMJD2C inh: -26.4

How did OC1CCN(Cc2ccc(OCc3ccccc3)cc2)CC1 do in these assays?
T cruzi inh: 61.5*; CTSL1 counter: 1.4; PP5 inh: -3.3; p-CIP stab down: -15.4; H9c2 protect: 6.9; JMJD2C inh: -0.5

How did O=C(CSCc1ccccc1)N/N=C/c1ccccc1OCc1ccccc1 do in these assays?
T cruzi inh: -8.8; CTSL1 counter: 1.2; PP5 inh: 6.0; p-CIP stab down: 16.8; H9c2 protect: -6.2; JMJD2C inh: -6.6

Results for CCOc1ccc(OCC)c(NC(=O)CSc2nnc(C3CC3)n2CC)c1 ?
T cruzi inh: 10.6; CTSL1 counter: 0.7; PP5 inh: 0.5; p-CIP stab down: -11.9; H9c2 protect: 1.2; JMJD2C inh: 18.1

Results for O=C(CCN1CCN(Cc2ccccc2)CC1)Nc1cccc(Br)c1 ?
T cruzi inh: 23.1; CTSL1 counter: -4.6; PP5 inh: 0.7; p-CIP stab down: 4.5; H9c2 protect: -5.9; JMJD2C inh: 0.6

What do the screens show for `CCOc1cc(N2CCOCC2)c(OCC)cc1NC(=O)CN1CCC(Cc2ccccc2)CC1`?
T cruzi inh: 62.0*; CTSL1 counter: 4.2; PP5 inh: 3.3; p-CIP stab down: -2.8; H9c2 protect: -11.3; JMJD2C inh: 12.6

What do the screens show for `CCN(CC)c1ccc(N=Cc2ccc(N(CC)CC)cc2O)cc1`?
T cruzi inh: 74.2*; CTSL1 counter: -1.4; PP5 inh: 2.8; p-CIP stab down: -17.5; H9c2 protect: -8.9; JMJD2C inh: 5.3

What do the screens show for `CCOC(=O)N1CCN(C(=O)CN(C)S(=O)(=O)c2ccc(Cl)cc2)CC1`?
T cruzi inh: -14.4; CTSL1 counter: -0.2; PP5 inh: 0.5; p-CIP stab down: -14.5; H9c2 protect: 1.2; JMJD2C inh: -15.2

Results for COc1ccc(C(CNc2ccc(S(=O)(=O)N3CCN(C)CC3)cc2[N+](=O)[O-])N(C)C)cc1 (stereo not drawn) ?
H9c2 protect: -1.6

Results for CCOc1cc(C(=O)Nc2cccc(OCC(=O)N3CCOCC3)c2)cc(OCC)c1OCC ?
T cruzi inh: 8.6; CTSL1 counter: 4.8; PP5 inh: -1.2; p-CIP stab down: -11.4; H9c2 protect: 14.2; JMJD2C inh: -2.7

What do the screens show for `CCCCNc1nc(Nc2ccc(C)c(Cl)c2)c2cnn(C)c2n1`?
T cruzi inh: 33.0; CTSL1 counter: 3.4; PP5 inh: 4.6; p-CIP stab down: 5.2; H9c2 protect: -10.1; JMJD2C inh: 0.3

Results for COc1cccc(CN(C)C(=O)Cn2cc(C)c(=O)[nH]c2=O)c1 ?
H9c2 protect: 9.9

What do the screens show for `CC(=O)c1ccc(OCc2cc(C(=O)NC(C)CCn3cccn3)no2)cc1` (stereo not drawn)?
T cruzi inh: 12.1; CTSL1 counter: 0.5; PP5 inh: -1.8; p-CIP stab down: 2.4; H9c2 protect: -3.3; JMJD2C inh: -3.1

Results for O=C(Cn1c(-c2ccccc2)c[n+]2ccsc12)c1ccc([N+](=O)[O-])cc1 ?
T cruzi inh: 75.0*; CTSL1 counter: -0.7; PP5 inh: 2.6; p-CIP stab down: 1.7; H9c2 protect: -4.7; JMJD2C inh: -12.9

How did Cc1cccc(OCCNc2cc(N3CCOCC3)ccc2[N+](=O)[O-])c1 do in these assays?
T cruzi inh: 24.2; CTSL1 counter: -0.3; PP5 inh: 2.9; p-CIP stab down: 7.7; H9c2 protect: -0.9; JMJD2C inh: 0.2

Results for CCOC(=O)C(C(=O)OCC)N(C#N)c1nc(C)cc(C)n1 ?
T cruzi inh: -20.2; CTSL1 counter: 21.1*; PP5 inh: -0.1; p-CIP stab down: -12.3; H9c2 protect: -4.9; JMJD2C inh: -4.0

How did Cc1cc(/C=N/NC(N)=S)c(C)n1-c1cccc(Cl)c1 do in these assays?
T cruzi inh: 73.3*; CTSL1 counter: 14.3; PP5 inh: -0.1; p-CIP stab down: -17.6; H9c2 protect: -18.8; JMJD2C inh: -5.6

Screening data from PubChem.
